Bfl-1 A1 inh: inhibitors of the anti-apoptotic protein A1, read as caspase activation; MEF A1-2A-BIM cells, Caspase-Glo 3/7 luminescence, 3 h; percent of clofoctol response, vehicle zero; caspase activation, % (no concentration beside the values); 330,000 tested, 0.066% active; AID 2462;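 active = over half of replicate activation scores above 10%, or exactly half above 10 with the replicate mean above 10; inconclusive = replicate mean below 10 yet half the replicates above 10; inactive = over half of replicates below 10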
Granule exo inh: lytic granule exocytosis inhibition; inhibition, % at 10 µM; 360,000 tested, 0.66% active; TALL-104 LAMP-1 surface exposure, flow cytometry; cells stimulated with thapsigargin and PMA;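 active = inhibition above about 55%, limit read from the data; inconclusive = no clear call, values can overlap the other calls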
sPLA2-III inh: Blocks human group III sPLA2 activity. Q9NZ20. 370,000 tested, 0.56% active. inhibition, % at 12.2 µM. QFRET BODIPY PC-A2 liposome hydrolysis, fluorescence;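 active = inhibition above mean plus 3 SD of compounds lying within the high and low control bounds, cut at about 19% in these data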;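 also: 0% = median of test compound wells and 100% = no enzyme DMSO wells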
Target sequence (Q9NZ20 whole entry, looked up): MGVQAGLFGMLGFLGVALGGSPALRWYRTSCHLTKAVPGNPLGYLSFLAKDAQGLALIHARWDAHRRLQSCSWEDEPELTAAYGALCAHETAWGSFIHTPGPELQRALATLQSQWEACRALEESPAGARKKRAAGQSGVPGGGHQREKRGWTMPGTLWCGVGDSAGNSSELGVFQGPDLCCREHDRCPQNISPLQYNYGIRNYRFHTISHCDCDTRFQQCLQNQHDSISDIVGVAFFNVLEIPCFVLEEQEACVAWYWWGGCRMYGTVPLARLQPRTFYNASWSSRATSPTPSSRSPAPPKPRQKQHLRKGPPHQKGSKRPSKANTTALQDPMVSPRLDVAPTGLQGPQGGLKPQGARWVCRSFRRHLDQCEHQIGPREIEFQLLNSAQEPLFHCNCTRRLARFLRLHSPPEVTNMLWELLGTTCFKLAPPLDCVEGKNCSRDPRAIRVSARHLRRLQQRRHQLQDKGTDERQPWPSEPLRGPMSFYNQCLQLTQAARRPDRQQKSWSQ
NTR1 ag: agonists of human neurotensin receptor NTR1 | P30989 | NTR1-U2OS beta-arrestin-GFP spot imaging, agonist mode | activation, % at 20 µM | 330,000 tested, 0.17% active;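 active = activation at or above 40% of the spot to cytoplasm intensity ratio, with at least 20 cells analyzed; inconclusive = wells under 20 cells, flagged as cytotoxic or low count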;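 also: 0% = DMSO without peptide and 100% = 100 nM NTR1 peptide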
MC4R antagonist: blocks human MC4R cAMP signaling | P32245 | MC4R-expressing cells, MTII-stimulated cAMP, LANCE TR-FRET | inhibition, % at 6.5 µM | 360,000 tested, 0.48% active;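 active = inhibition above its plate's cutoff, the mean of tested wells on that plate plus 3 SD, cut at about 29% in these data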;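 also: 0% = Melanotan II alone and 100% = Melanotan II plus saturating MCL0020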
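Assay system: U2OS cells stably expressing human melanocortin 4 receptor (MC4R) / Dosing: 6.5 µM / Timing: compound 30 min, challenge 1 h, detection 1 h / Measured by: Eu-cAMP/anti-cAMP TR-FRET, emission 671 nm / Replicates: singlicate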
MC4R barr agon: activates human MC4R beta-arrestin recruitment | activation, % at 8.9 µM | 360,000 tested, 0.98% active | U2OS MC4R beta-arrestin complementation, luminescence; percent of melanotan II response, DMSO zero | AID 540308;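 active = activation above a per-plate cutoff, the mean activation of sample wells on that plate plus 3 SD, cut at about 8% in these data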
* marks the source's active call; other numbers are inactive results; u = inconclusive; x = no result shown. An excerpt weighted towards active compounds, which were near 2.5% of everything screened.

SMILES | Bfl-1 A1 inh | Granule exo inh | sPLA2-III inh | NTR1 ag | MC4R antagonist | MC4R barr agon
CN(c1ccc(OCC(=O)OCC(=O)c2c(N)n(C)c(=O)n(C)c2=O)cc1)S(=O)(=O)c1ccc2ccccc2c1 | 1 | 69* | -16 | 2 | -24 | 1
N#Cc1ccc(/C=C/C(=O)c2ccccc2)cc1 | -1 | 15 | 6 | 61* | 19 | -2
CCc1ccc(C(O)c2ncc(-c3ccc(C(F)(F)F)cc3)[nH]2)cc1 (stereo not given) | x | -4 | 6 | x | 15 | 9.2*
N#C/C(=C(/O)COC(=O)COc1cccc(Br)c1)c1nc2ccccc2[nH]1 | 0 | -2 | -18 | 1 | 6 | 20*
O=C1C=CC(=O)C(CNc2ccc(C(=O)OCc3ccccc3)cc2)=C1 | x | 6 | 26* | x | 0 | 0
O=C1C(Cl)=C(Nc2ccc(O)cc2)C(=O)c2ccccc21 | 0 | 70* | 10 | -2 | 15 | -3
CCOC(=O)c1c(C)[nH]c(C(=O)CSc2nc(C)cc(C)n2)c1C | 0 | 10 | -33 | 2 | -3 | -3
CCCCCCC/C=C(\C)[C@@H](O)[C@@H](C)C(=O)N1CCC[C@@H]1C(=O)O[C@H](C(=O)O[C@@H](C)C(=O)O)[C@@H](C)CC | x | x | -58 | x | x | x
CN1OC[C@@H]2CN[C@H](c3cccc(N4CCOCC4)c3)C[C@@H]21 | x | -5 | 13 | x | -2 | -1
CCOC(=O)[C@@]12CCCC3=C1N(CCC3)C(=O)[C@H]2CC(=O)NCc1cccc2ccccc12 | x | x | -6 | x | x | x
Cc1ccc(SCc2c(C(=O)N/N=C/c3ccc4c(c3)OCO4)nnn2-c2nonc2N)cc1 | -1 | 79* | 1 | 1 | 2 | 0
O=C1C(Cl)=C(NCCN2CCCCC2)C(=O)c2ccccc21 | 0 | 56* | x | 3 | -38 | -1
O=C(N/N=C\c1c(O)ccc2ccccc12)c1ccc(O)cc1 | 1 | 12 | -10 | 8 | -1 | 0
CCc1ccc(NC(=O)Cn2nc(C(F)(F)F)c3c2CCC3)cc1 | 0 | -1 | -6 | 0 | -2 | 9.2*
COc1ccc(C(=O)Oc2cccc(Nc3ncnc4ccccc34)c2)cc1OC | 0 | -5 | -13 | 6 | 2 | 1
COc1ccccc1Cc1c(-c2ccccc2)nc2ccc(C)cn12 | x | x | 1 | x | x | x
COC(=O)[C@]12C[C@H](CC(=O)NCc3cccc(C(F)(F)F)c3)C(=O)N(Cc3ccco3)C1=C[C@H](C(C)C)O[C@@H]2C1CC1 | x | x | -13 | x | x | x
O=c1c(Cl)c(Cl)cnn1Cc1ccc(F)cc1 | 1 | -4 | 1 | 7 | 52* | -2
CCCCn1c(/N=C/c2c[nH]c3ccccc23)nc2ccccc21 | 0 | 11 | 2 | 22 | -4 | 7
Cc1ccc(CONS(=O)(=O)c2cc(C)ccc2C)cc1 | 0 | -2 | -27 | 2 | -3 | 8.2*
O=C(Nc1cc(C(F)(F)F)ccc1Cl)C1CCN(c2nnc(-n3cccc3)s2)CC1 | x | 0 | -10 | x | 2 | 8.6*
COC1=C(Nc2ccc(O)cc2)C(=O)c2ccccc2C1=O | -1 | -2 | -3 | -1 | -28 | -2
CCc1ccc(-c2nc(SCC(=O)N(CC)C3CCS(=O)(=O)C3)n[nH]2)cc1 (stereo not given) | 0 | -21 | 4 | 1 | 12 | 0
Cc1cc(/C=C2/C(=N)N3C(c4ccccc4)=CSC3=NC2=O)c(C)n1-c1ccc(Cl)cc1 | x | 60* | 7 | x | -6 | 2
COC(=O)C1CN(Cc2cn(Cc3ccccc3)nn2)CCS(=O)(=O)N1Cc1ccc(C)cc1 (stereo not given) | x | x | -1 | x | x | x
CC(=O)Nc1cccc(C(=O)OCc2ccc(C(=O)Oc3ccc(Cl)cc3)cc2)c1 | -3 | -3 | -1 | 12 | 8 | 13*
Oc1ccccc1-c1nc(NCc2cccnc2)c2ccccc2n1 | 0 | 3 | -8 | 5 | -2 | -3
Nc1c(C(=O)O)sc2nc3c(cc12)CCCC3 | 1 | 0 | 10 | -1 | -6 | -2
COc1cc2ccccc2cc1C(=O)O | 1 | 3 | -3 | 0 | 0 | -1
CCOC(=O)c1csc(N/N=C2\CCCc3ccccc32)n1 | 1 | -20 | -3 | 42* | -9 | -2

Bioassay records: PubChem BioAssay, several laboratories
